Here are results for 9 molecules from ChEMBL document CHEMBL1143691, “Unusual naphthoquinone derivatives from the twigs of Avicennia marina” (2007).

SMILES strings stand for the structures. ≈ marks a conversion by molar mass, not a printed value. Some results are limits rather than exact numbers.

Holding throughout (assay type): functional
In one assay the test system is L929. As to the kind of experiment: Antiproliferative activity against mouse L929 cells.
For another assay, the system named is K562. The assay is described as follows: Antiproliferative activity against human K562 cells.
The subject of a further assay is HeLa. As to the kind of experiment: Cytotoxicity against human HeLa cells. Put shortly: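 Cytotoxicity in HeLa human cervix carcinoma cells (DSM ACC 57). Reported as CC50, the concentration that kills 50% of treated cells.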
The test system of another assay is Candida albicans. The assay is described as follows: Antimicrobial activity against Candida albicans BMSY 212 by micro-broth dilution method. Put shortly:
(§1)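 MIC by microbroth dilution following National Committee for Clinical Laboratory Standards guidelines; values are the mean of three independent experiments. Ciprofloxacin served as the antibacterial reference and amphotericin B as the antifungal reference.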

Assay [1] deals with Mycolicibacterium smegmatis. As to the kind of experiment: Antimicrobial activity against Mycobacterium smegmatis SG 987 by microbroth dilution method. Put shortly:
as §1

The next assay relates to Mycolicibacterium aurum. The assay is described as follows: Antimicrobial activity against Mycobacterium aurum SB 66 by micro-broth dilution method. Put shortly: as §1
For another assay, the system named is Mycolicibacterium vaccae. The assay is described as follows: Antimicrobial activity against Mycobacterium vaccae IMET 10670 by microbroth dilution method. Put shortly:
as §1

For assay [2], the system named is Mycolicibacterium fortuitum. The assay is described as follows: Antimicrobial activity against Mycobacterium fortuitum B by micro-broth dilution method. Put shortly:
as §1

The next assay has as its system Staphylococcus aureus. As to the kind of experiment: Antimicrobial activity against methicillin-resistant Staphylococcus aureus 134/93 by micro-broth dilution method. Put shortly:
(§2)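 MIC determined by microbroth dilution following NCCLS (National Committee for Clinical Laboratory Standards) guidelines. Each value is the mean of three independent experiments.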

The next assay has as its system Enterococcus faecalis. As to the kind of experiment: Antimicrobial activity against vancomycin-resistant Enterococcus faecalis 1528 by micro-broth dilution method. Put shortly: as §2

For `CC(C)(O)[C@@H]1CC2=C(O1)C(=O)c1ccccc1C2=O` [STENOCARPOQUINONE B], the GI50 in the assay on L929 was determined as 1.2 µg/mL (≈ 4.65 µM); with K562, 0.2 µg/mL (≈ 0.774 µM). The 50% cytotoxic concentration (CC50) with HeLa was found to be 4.3 µg/mL (≈ 16.6 µM). In addition, the MIC with Candida albicans worked out at 12.5 µg/mL (≈ 48.4 µM); in assay [1] it was 12.5 µg/mL (≈ 48.4 µM); against Mycolicibacterium aurum it was 12.5 µg/mL (≈ 48.4 µM); against Mycolicibacterium vaccae, 6.25 µg/mL (≈ 24.2 µM); in assay [2] it was 25 µg/mL (≈ 96.8 µM); with Staphylococcus aureus, 12.5 µg/mL (≈ 48.4 µM). Moreover, the MIC against Enterococcus faecalis came out at 25 µg/mL (≈ 96.8 µM).
Turning to `COc1c2c(c(OC)c3ccccc13)[C@H](O)[C@@H](C(C)(C)O)O2` [AVICENOL A], the GI50 in the assay with L929 and in the assay with K562 was greater than 10 µg/mL each time. In the assay with HeLa, this molecule yielded a cytotoxic concentration (CC50) greater than 10 µg/mL.
`C[C@@H]1[C@H](O)[C@@H](C)/C=C/C=C/C=C/C=C/C=C/C=C/C=C/[C@H](O[C@@H]2O[C@H](C)[C@@H](O)[C@H](N)[C@@H]2O)C[C@@H]2O[C@](O)(C[C@@H](O)C[C@@H](O)[C@H](O)CC[C@@H](O)C[C@@H](O)CC(=O)O[C@H]1C)C[C@H](O)[C@H]2C(=O)O` [AMPHOTERICIN B]: in the assay with Candida albicans, the MIC is less than 0.05 µg/mL.
Turning to `CC(C)(O)[C@H]1OC2=C(C(=O)c3ccccc3C2=O)[C@@H]1O` [AVICEQUINONE A], the MIC came to 12.5 µg/mL (≈ 45.6 µM) in the assay on Candida albicans; 12.5 µg/mL (≈ 45.6 µM) in assay [1]; 12.5 µg/mL (≈ 45.6 µM) against Mycolicibacterium aurum; 12.5 µg/mL (≈ 45.6 µM) with Mycolicibacterium vaccae; 12.5 µg/mL (≈ 45.6 µM) in [2]; 6.25 µg/mL (≈ 22.8 µM) in the assay with Staphylococcus aureus. The molecule further returned an MIC against Enterococcus faecalis of 50 µg/mL (≈ 182 µM).
Regarding `CC(=O)O[C@H]1C(=O)[C@@]2(C)[C@H]([C@H](OC(=O)c3ccccc3)[C@]3(O)C[C@H](OC(=O)[C@H](O)[C@@H](NC(=O)c4ccccc4)c4ccccc4)C(C)=C1C3(C)C)[C@]1(OC(C)=O)CO[C@@H]1C[C@@H]2O` [PACLITAXEL], the GI50 worked out at 0.1 µg/mL (≈ 0.117 µM) with L929 and 0.01 µg/mL (≈ 0.0117 µM) in the assay with K562. Moreover, the midpoint of cytotoxicity in the assay on HeLa, the CC50, lay at 0.01 µg/mL (≈ 0.0117 µM).
On to `O=C(O)c1cn(C2CC2)c2cc(N3CCNCC3)c(F)cc2c1=O` [CIPROFLOXACIN], for which the minimum inhibitory concentration (MIC) is 0.4 µg/mL (≈ 1.21 µM) in assay [1]; less than 0.05 µg/mL with Mycolicibacterium aurum; 0.2 µg/mL (≈ 0.604 µM) in the assay on Mycolicibacterium vaccae; 0.2 µg/mL (≈ 0.604 µM) in [2]; 12.5 µg/mL (≈ 37.7 µM) with Staphylococcus aureus; 0.8 µg/mL (≈ 2.41 µM) in the assay with Enterococcus faecalis.
Regarding `COC(=O)c1ccccc1/C(OC)=C1/C[C@@H](C(C)(C)O)OC1=O` [AVICENNONE A], the GI50 in the assay with L929 and in the assay with K562 was greater than 10 µg/mL each time. Further, in the assay on HeLa, the CC50 was greater than 10 µg/mL.
Turning to `CC(C)(O)c1cc2c(o1)C(=O)c1ccccc1C2=O` [AVICEQUINONE C], the values for the concentration for 50% growth inhibition (GI50) with L929 and in the assay on K562 were 0.8 µg/mL (≈ 3.12 µM) and 1.1 µg/mL (≈ 4.29 µM), respectively. In the assay with HeLa, it took 3.2 µg/mL (≈ 12.5 µM) to reach half-maximal cytotoxicity (CC50). For the same molecule, the MIC is 12.5 µg/mL (≈ 48.8 µM) in the assay on Candida albicans; 6.25 µg/mL (≈ 24.4 µM) in assay [1]; 6.25 µg/mL (≈ 24.4 µM) in the assay on Mycolicibacterium aurum; 6.25 µg/mL (≈ 24.4 µM) in the assay on Mycolicibacterium vaccae; 12.5 µg/mL (≈ 48.8 µM) in [2]; 6.25 µg/mL (≈ 24.4 µM) against Staphylococcus aureus. In the assay with Enterococcus faecalis, the lowest concentration to inhibit growth (MIC) was 50 µg/mL (≈ 195 µM).
Regarding `COc1c2c(c(OC)c3ccccc13)O[C@H](C(C)(C)O)C2` [AVICENOL C], the 50% growth inhibitory concentration (GI50) with L929 and in the assay on K562 was greater than 10 µg/mL each time. Moreover, the 50% cytotoxic concentration (CC50) with HeLa was greater than 10 µg/mL.
